Data: ChEMBL document CHEMBL1126642, “N-(1-methyl-5-indolyl)-N'-(3-pyridyl)urea hydrochloride: the first selective 5-HT1C receptor antagonist” (J Med Chem, 1993)

Key:
[1] = molecular target: T1, 5-hydroxytryptamine receptor 2C (Rattus norvegicus) (UniProt P08909); test: Binding affinity towards rat 5-hydroxytryptamine 1C receptor using [3H]mesulergine as radioligand expressed in 293 cells; type: cell-based; conditions: HEK293
T1 sequence (whole entry): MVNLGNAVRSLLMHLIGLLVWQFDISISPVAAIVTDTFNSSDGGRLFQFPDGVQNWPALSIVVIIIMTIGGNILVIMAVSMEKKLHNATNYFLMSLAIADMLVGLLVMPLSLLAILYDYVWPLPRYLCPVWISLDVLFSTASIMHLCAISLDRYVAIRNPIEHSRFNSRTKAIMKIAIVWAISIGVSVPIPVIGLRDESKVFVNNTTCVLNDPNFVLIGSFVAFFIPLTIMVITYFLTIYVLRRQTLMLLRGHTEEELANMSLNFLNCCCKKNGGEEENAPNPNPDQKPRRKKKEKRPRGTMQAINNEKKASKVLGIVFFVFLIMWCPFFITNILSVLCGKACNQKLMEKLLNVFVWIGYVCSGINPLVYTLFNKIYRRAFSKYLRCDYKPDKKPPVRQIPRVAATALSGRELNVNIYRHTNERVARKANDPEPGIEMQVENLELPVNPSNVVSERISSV
Method in brief: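 Cloned rat 5-HT1C receptor expressed in 293 cells, labelled with [3H]mesulergine. Values are means ± SEM of n = 3 determinations.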

[2] = Selectivity ratio is Ki value of 5-HT2 receptor to that of 5-HT1c receptor
Method in brief: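 Ratio of Ki at 5-HT2 ([3H]ketanserin, rat frontal cortex) to Ki at 5-HT1C ([3H]mesulergine, rat clone in 293 cells). Each Ki is a mean of n = 3 determinations.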

Row | Structure (SMILES) | pK1 [1] | Selectivity [2]
1 | Cn1ccc2cccc(NC(=O)Nc3ccccc3)c21 | < 5.3 | 
2 | Cn1ccc2c(NC(=O)Nc3ccccn3)cccc21 | 6.49 | > 19
3 | Cn1ccc2c(NC(=O)Nc3ccncc3)cccc21 | 7.18 | 45
